Consider one compound from ChEMBL document CHEMBL4007452, “Discovery of an Orally Selective Inhibitor of Signal Transducer and Activator of Transcription 3 Using Advanced Multiple Ligand Simultaneous Docking” (J Med Chem, 2017).

A word on the IC50: it is the concentration at which inhibition is half-maximal. Low values mean greater potency, high ones weaker potency. The term AUC(0-t) denotes exposure summed from dosing to a finite time, without extrapolation to infinity. A low value points to low exposure. One may read the MRT last as a mean duration of stay, worked out from the concentration-time curve. The term MRT inf denotes the average time that molecules of a dose stay in the body.

Activity calls are given as the source filed them. The rule behind the calls is not given here.

A short description of data set [1]: Antiproliferative activity against human UW426 cells after 24 hrs by MTT assay. The class given is functional, cell-based. The settings on record: UW426, 24 h. Summed up: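 Cells were seeded at 3000 per well and incubated 24 h at 37 °C. Compounds were added in triplicate with 10% FBS: 0.1-10 or 0.1-20 µM for cancer lines, 3.125-400 µM for MCF-10A. Viability was read by MTT absorbance at 595 nm, with IC50 fitted from the curves. DMSO stocks were 20 mM.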
Background: Formazan colour is commonly taken as a measure of viable cells.

In data set [2] the target is T1, Signal transducer and activator of transcription 1-alpha/beta (Homo sapiens) (UniProt P42224).
T1 sequence (whole entry): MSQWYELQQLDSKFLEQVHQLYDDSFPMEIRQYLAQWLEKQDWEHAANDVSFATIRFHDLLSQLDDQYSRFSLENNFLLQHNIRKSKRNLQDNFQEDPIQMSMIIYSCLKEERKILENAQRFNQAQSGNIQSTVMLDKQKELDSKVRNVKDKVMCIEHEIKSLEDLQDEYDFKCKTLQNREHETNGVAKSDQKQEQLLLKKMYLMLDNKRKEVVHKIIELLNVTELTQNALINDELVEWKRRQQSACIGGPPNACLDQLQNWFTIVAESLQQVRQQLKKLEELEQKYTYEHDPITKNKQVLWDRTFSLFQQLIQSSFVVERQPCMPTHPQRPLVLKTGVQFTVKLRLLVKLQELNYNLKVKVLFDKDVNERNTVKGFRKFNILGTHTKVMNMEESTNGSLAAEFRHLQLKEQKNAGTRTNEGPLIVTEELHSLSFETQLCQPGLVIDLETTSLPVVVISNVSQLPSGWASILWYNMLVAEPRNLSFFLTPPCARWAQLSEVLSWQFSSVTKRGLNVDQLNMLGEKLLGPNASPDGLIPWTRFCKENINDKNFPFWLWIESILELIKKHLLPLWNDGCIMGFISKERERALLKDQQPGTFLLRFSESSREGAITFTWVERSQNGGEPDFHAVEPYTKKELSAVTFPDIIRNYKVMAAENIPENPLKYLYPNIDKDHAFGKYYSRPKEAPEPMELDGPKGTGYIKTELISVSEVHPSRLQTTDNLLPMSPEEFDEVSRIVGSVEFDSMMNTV
In words: Binding affinity to STAT1 (unknown origin) after 30 mins by fluorescence polarization assay. The method, boiled down: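 A competitive fluorescence polarization assay measured displacement of fluorescent phosphopeptide from the SH2 domain of purchased STAT1 or STAT5 protein, using the corresponding peptides.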

Data set [3] concerns the target T1, Signal transducer and activator of transcription 1-alpha/beta (Homo sapiens). In words: Inhibition of STAT1 in human MDA-MB-231 cells assessed as reduction in STAT1 phosphorylation at Y701 site at 2.5 to 10 uM after 12 hrs by immunoblot analysis. The class given is cell-based. (A western blot detects proteins with antibodies after separation by electrophoresis.)

Data set [4] has as its target T2, Signal transducer and activator of transcription 5A (Homo sapiens) (UniProt P42229).
T2 sequence (whole entry): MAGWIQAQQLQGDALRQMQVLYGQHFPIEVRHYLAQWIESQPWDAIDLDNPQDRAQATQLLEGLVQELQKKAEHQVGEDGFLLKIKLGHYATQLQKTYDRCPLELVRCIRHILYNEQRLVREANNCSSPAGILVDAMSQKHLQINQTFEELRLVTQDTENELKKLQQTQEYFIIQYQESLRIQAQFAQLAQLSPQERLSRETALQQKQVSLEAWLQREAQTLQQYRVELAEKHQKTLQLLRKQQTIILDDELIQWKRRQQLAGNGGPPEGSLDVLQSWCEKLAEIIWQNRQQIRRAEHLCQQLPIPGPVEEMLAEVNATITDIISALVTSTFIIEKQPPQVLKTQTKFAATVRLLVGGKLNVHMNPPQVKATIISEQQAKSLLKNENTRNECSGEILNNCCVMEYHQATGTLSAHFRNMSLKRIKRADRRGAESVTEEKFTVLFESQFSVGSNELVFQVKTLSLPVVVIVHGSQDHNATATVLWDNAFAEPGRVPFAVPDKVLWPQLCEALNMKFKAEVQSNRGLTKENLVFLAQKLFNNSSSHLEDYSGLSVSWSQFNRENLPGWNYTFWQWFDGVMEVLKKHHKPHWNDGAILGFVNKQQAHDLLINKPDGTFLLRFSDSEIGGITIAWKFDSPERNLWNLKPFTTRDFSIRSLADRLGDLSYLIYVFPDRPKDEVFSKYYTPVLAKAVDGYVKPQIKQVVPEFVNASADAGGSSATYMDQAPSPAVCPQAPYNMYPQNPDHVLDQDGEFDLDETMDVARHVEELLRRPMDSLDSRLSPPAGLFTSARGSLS
In words: Inhibition of STAT5 dimerization in human MDA-MB-231 cells assessed as inhibition of STAT5-STAT5 DNA binding activity at 5 uM after 24 hrs by EMSA. The class given is cell-based. The method, boiled down:
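MDA-MB-231 cells were treated at 5 µM for 0-24 h before nuclear extract preparation. Extracts were incubated with biotin-labeled probe for 30 min at room temperature, then analysed by EMSA.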
(In general: In EMSA bound probe runs differently from free probe, usually more slowly.)

The test system of the next data set is Mus musculus. In words: Toxicity in BALB/c nude mouse xenografted with human MDA-MB-231 cells assessed as reduction in body weight at 2.5 to 10 mg/kg, po qd administered for 32 days. To be noted: in vivo, 768 h. The class given is organism-based. Summed up:
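MDA-MB-231 cells (5 x 10^6) were implanted s.c. in the flank of 6-week-old female athymic BALB/c nude mice. Oral dosing started at a tumor volume of about 100 mm3, with 8 mice per group and a saline vehicle control. […] Body weight was tracked over the 32-day treatment.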

Data set [5] is described as follows: AUC (0 to t) in Sprague-Dawley rat plasma at 1 mg/kg, iv measured after 24 hrs by UPLC analysis. The class given is ADME, organism-based. Set-up: dose 1 mg/kg, time < 24 hr, route intravenous. Summed up: (§1)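 Rat plasma sampled from 2 min to 24 h after a single i.v. (1 mg/kg) or p.o. (10 mg/kg) dose. Parameters were derived from the concentration-time profiles. The bioanalytical method was validated to FDA guidelines for selectivity, linearity, LLOQ, accuracy, precision, recovery, matrix effect and stability.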

The nature of data set [6]: Terminal half life in Sprague-Dawley rat plasma at 10 mg/kg, po measured after 24 hrs by UPLC analysis. Format: ADME, organism-based. To be noted: read-out: beta t1/2 (converted). The method, boiled down:
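Rats dosed i.v. or p.o. Plasma concentrations followed from 2 min to 24 h after dosing. The bioanalytical method was validated to FDA guidelines for selectivity, linearity, LLOQ, accuracy, precision, recovery, matrix effect and stability.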

Data set [7] can be described thus: MRT (0 to t) in Sprague-Dawley rat plasma at 10 mg/kg, po measured after 24 hrs by UPLC analysis. Format: ADME, organism-based. Summed up: as §1
Data set [8] can be described thus: MRT (0 to infinity) in Sprague-Dawley rat plasma at 10 mg/kg, po measured after 24 hrs by UPLC analysis. Format: ADME, organism-based. The method, boiled down:
as §1

Data set [9] addresses Signal transducer and activator of transcription 3 (Homo sapiens, UniProt P40763). To be noted: 5 to 10 uM.

Signal transducer and activator of transcription 3, sequence (P40763 whole entry): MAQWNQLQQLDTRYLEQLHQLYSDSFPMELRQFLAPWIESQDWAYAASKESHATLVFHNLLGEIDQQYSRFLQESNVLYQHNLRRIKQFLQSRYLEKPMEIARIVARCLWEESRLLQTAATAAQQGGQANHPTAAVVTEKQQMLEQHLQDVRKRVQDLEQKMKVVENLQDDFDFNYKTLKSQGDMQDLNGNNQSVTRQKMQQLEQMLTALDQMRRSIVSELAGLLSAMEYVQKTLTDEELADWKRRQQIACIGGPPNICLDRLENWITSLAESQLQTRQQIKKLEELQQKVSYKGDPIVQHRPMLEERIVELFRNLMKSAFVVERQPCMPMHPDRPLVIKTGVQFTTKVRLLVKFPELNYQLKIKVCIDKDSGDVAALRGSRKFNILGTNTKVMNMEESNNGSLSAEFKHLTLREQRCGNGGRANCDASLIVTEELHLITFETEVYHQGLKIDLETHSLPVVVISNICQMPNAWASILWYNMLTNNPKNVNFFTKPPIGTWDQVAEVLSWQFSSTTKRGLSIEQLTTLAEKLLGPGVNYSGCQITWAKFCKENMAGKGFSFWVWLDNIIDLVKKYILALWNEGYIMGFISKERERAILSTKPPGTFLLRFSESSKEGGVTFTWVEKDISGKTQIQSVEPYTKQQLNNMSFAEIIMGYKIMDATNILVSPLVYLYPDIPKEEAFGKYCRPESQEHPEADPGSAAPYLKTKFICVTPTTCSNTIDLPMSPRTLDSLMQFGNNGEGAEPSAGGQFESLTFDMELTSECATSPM

In [1], `NS(=O)(=O)c1cccc2c1C(=O)C=C(Nc1ccccc1N1CCNCC1)C2=O` returned an IC50 of 1.2 µM. The result in data set [2] was inactive. Besides, the inhibition result in data set [3] and in [4] was “inactive” throughout. In addition, the Activity entry in the data set with Mus musculus is given as “Non-Toxic”. For the same compound, the AUC(0-t) at 24 h in [5] is 189 ng·h/mL. Further, the half-life in data set [6] is 1.98 h. This compound had an MRT last at 24 h in data set [7] of 1.87 h. Also, the MRT inf in data set [8] amounted to 2.25 h. Moreover, the inhibition result in data set [9] is “Active”.
